Published values from different studies.
Protocols differ between the studies behind these lines.
SLC10A2: Ileal sodium/bile acid cotransporter (SLC10A2, Homo sapiens, UniProt Q12908)
STK35: Serine/threonine-protein kinase 35 (STK35, Homo sapiens, UniProt Q8TDR2)
Methionyl-tRNA synthetase, putative: Methionyl-tRNA synthetase, putative (Trypanosoma brucei brucei, UniProt Q38C91)
BRD9: Bromodomain-containing protein 9 (BRD9, Homo sapiens, UniProt Q9H8M2)
ACVR2A: Activin receptor type-2A (ACVR2A, Homo sapiens, UniProt P27037)

Nc1nc(NC2CC2)c2ncn([C@H]3C=C[C@@H](CO)C3)c2n1 — inhibition (SLC10A2; transporter uptake, inhibitor, radiometric; 1 mM): 13.1%
Cc1cc(NC(=O)c2cccc3cc(-c4cccc5[nH]nc(N)c45)ccc23)ccc1F — activity vs control (Phosphatidylinositol 5-phosphate 4-kinase type-2 alpha (PIP4K2A, Homo sapiens, UniProt P48426); enzyme activity, inhibitor; 0.1 µM): 98%
Cc1ccc(C(=O)Nc2ccc(CN3CCN(C)CC3)c(C(F)(F)F)c2)cc1C#Cc1cnc2cccnn12 — remaining activity (STK35; enzyme activity, inhibitor; 23.5 nM): 98%
CC(=O)N[C@H]1CSSC[C@@H](C(=O)N[C@@H](Cc2c[nH]c3ccccc23)C(N)=O)NC(=O)[C@@H](Cc2ccccc2)NC(=O)[C@H](CCCNC(=N)N)NC1=O — Emax (Melanocortin receptor 5 (MC5R, Homo sapiens, UniProt P33032); cAMP, agonist; HEK293; 3 min): 0%
Oc1ccc(-c2nc(-c3ccncc3)c(-c3ccc(F)cc3)[nH]2)cc1 — ΔTm (PHIP, BD2 (Homo sapiens, UniProt Q8WWQ0); thermal stability, DSF; 10 µM): 0.27 °C
CCOC(=O)[C@](CC)(CCCS(=O)(=O)CCOCCOCCNC(=O)OC(C)(C)C)NC(=O)c1ccc(C2CC2)c(Cc2ccc(F)cc2)n1 — Emax (Cannabinoid receptor 2 (CNR2, Homo sapiens, UniProt P34972); cAMP, agonist): 89%
COc1cc2ncnc(Nc3ccc(F)c(Cl)c3)c2cc1OCCCN1CCOCC1 — inhibition (SLC10A2; transporter uptake, inhibitor, radiometric; 1 mM): < 10%
Nc1ncnc2occ(-c3ccc(NC(=O)Nc4cc(C(F)(F)F)ccc4F)cc3)c12 — remaining signal (STK35; cell-free assay, inhibitor; 20 µM): 1.6%
CN(CCNCc1cc(Cl)cc(Cl)c1)c1nc2nc(Cl)ccc2[nH]1 — ΔTm (Methionyl-tRNA synthetase, putative; thermal stability, DSF; 100 µM): 18.4 °C
CCCCOc1cc(C(=O)NCCN(CC)CC)c2ccccc2n1 — inhibition (SLC10A2; transporter uptake, inhibitor, radiometric; 1 mM): 68.8%
Cc1cnc(Nc2ccc(OCCN3CCCC3)cc2)nc1Nc1cccc(S(=O)(=O)NC(C)(C)C)c1 — ΔTm (BRD9; thermal stability, DSF; 10 µM): 0.58 °C
O=c1oc2c(O)c(O)cc3c(=O)oc4c(O)c(O)cc1c4c23 — inhibition (Histone-lysine N-methyltransferase SETD7 (SETD7, Homo sapiens, UniProt Q8WTS6); cell-free assay; 10 µM): 20%
Cn1c2c(c3ccc(Cl)c(Cl)c31)C(C#N)C1(CCN(C(=O)OC(C)(C)C)CC1)NC2=O (racemic) — ΔTm (ACVR2A; thermal stability, DSF; 10 µM): 0 °C
C[S+]([O-])c1ccc(-c2nc(-c3ccncc3)c(-c3ccc(F)cc3)[nH]2)cc1 (stereo not drawn) — ΔTm (BRD9; thermal stability, DSF; 10 µM): -0.33 °C
CN1CCN(c2ccc([N+](=O)[O-])cc2NC(=O)c2ccccc2)CC1 — ΔTm (WD repeat-containing protein 5 (WDR5, Homo sapiens, UniProt P61964); thermal stability, DSF; 100 µM): 3.8 °C
Cc1cc2c(cc1N1C(=O)c3cccc4c(Cl)ccc(c34)C1=O)n(C)c(=O)n2C — ΔTm (PHIP (Homo sapiens, UniProt Q8WWQ0); thermal stability, DSF; 10 µM): -2.4 °C
Cn1c2c(c3ccc(Cl)c(Cl)c31)C(C#N)C1(CCCC1)NC2=O (stereo not drawn) — ΔTm (ACVR2A; thermal stability, DSF; 10 µM): 0 °C
NS(=O)(=O)c1ccc(Nc2nc(-c3ccc(F)cc3)c3ccccc3n2)cc1 — remaining binding (BRD9; binding, competition with immobilised ligand; 1 µM): 81%
COc1cc(Cl)c(C(=O)N[C@@H](CN[C@H]2CC[C@@H](N)CC2)Cc2ccc(C#N)cc2)cc1-c1ccc(CN[C@H](C)c2ccc(C)cc2)o1 — remaining activity (STK35; enzyme activity, inhibitor; 1 µM): 98%
O=C(Cc1cc(Cl)cc(Cl)c1)N1CCCC(c2nc3cc(Cl)c(F)cc3[nH]2)C1 (stereo not drawn) — ΔTm (Methionyl-tRNA synthetase, putative; thermal stability, DSF; 100 µM): 7 °C
Nc1ccn([C@H]2C[C@H](O)[C@@H](COP(=O)(O)OP(=O)(O)OP(=O)(O)O)O2)c(=O)n1 — Km (DNA polymerase lambda (POLL, Homo sapiens, UniProt Q9UGP5); enzyme activity, substrate): 0.016 µM
